The values that follow come from publication PMC4864154 (Journal of molecular biology, 2014).

Read-outs that look alike come from different tables or passages of the source.

The target in one test is WT GluN1/2A (Rattus norvegicus, UniProt P35439+Q00959). Nature of the test: Two-electrode voltage-clamp, steady-state block in Xenopus oocytes, WT receptor. The class given is cell-based. For orientation: In two-electrode clamp one electrode senses voltage and the other passes current.
Another test has as its target GluN1-N616G/2A (Rattus norvegicus, UniProt P35439+Q00959, N616G). The test is classed as cell-based.
In another test the target is GluN1-I619G/2A (Rattus norvegicus, UniProt P35439+Q00959, I619G). The test is classed as cell-based. The gist of the method:
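Xenopus oocytes were injected with cRNA for rat GluN1-1a I619G (site-directed mutant, sequence-verified) at 1 ng and WT GluN2A at 10 ng per oocyte. Two-electrode voltage clamp at -60 mV in buffer of 115 mM NaCl, 2 mM KCl, 5 mM HEPES and 1.8 mM BaCl2, pH 7.6. Percent steady-state block of agonist-evoked current by 100 nM test compound or 0.5 mM Mg2+. Mean + SEM from 4–8 oocytes; ANOVA against WT.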

For test [1], the target named is GluN1 S617 Gly-substituted GluN1/2A (Rattus norvegicus, UniProt P35439+Q00959, S617G). The class given is cell-based.
The target in test [2] is recombinant GluN1/2A receptors (Rattus norvegicus, UniProt P35439+Q00959). The class given is cell-based.
recombinant GluN1/2A receptors, sequence (Q00959 23-1464, other chains not shown): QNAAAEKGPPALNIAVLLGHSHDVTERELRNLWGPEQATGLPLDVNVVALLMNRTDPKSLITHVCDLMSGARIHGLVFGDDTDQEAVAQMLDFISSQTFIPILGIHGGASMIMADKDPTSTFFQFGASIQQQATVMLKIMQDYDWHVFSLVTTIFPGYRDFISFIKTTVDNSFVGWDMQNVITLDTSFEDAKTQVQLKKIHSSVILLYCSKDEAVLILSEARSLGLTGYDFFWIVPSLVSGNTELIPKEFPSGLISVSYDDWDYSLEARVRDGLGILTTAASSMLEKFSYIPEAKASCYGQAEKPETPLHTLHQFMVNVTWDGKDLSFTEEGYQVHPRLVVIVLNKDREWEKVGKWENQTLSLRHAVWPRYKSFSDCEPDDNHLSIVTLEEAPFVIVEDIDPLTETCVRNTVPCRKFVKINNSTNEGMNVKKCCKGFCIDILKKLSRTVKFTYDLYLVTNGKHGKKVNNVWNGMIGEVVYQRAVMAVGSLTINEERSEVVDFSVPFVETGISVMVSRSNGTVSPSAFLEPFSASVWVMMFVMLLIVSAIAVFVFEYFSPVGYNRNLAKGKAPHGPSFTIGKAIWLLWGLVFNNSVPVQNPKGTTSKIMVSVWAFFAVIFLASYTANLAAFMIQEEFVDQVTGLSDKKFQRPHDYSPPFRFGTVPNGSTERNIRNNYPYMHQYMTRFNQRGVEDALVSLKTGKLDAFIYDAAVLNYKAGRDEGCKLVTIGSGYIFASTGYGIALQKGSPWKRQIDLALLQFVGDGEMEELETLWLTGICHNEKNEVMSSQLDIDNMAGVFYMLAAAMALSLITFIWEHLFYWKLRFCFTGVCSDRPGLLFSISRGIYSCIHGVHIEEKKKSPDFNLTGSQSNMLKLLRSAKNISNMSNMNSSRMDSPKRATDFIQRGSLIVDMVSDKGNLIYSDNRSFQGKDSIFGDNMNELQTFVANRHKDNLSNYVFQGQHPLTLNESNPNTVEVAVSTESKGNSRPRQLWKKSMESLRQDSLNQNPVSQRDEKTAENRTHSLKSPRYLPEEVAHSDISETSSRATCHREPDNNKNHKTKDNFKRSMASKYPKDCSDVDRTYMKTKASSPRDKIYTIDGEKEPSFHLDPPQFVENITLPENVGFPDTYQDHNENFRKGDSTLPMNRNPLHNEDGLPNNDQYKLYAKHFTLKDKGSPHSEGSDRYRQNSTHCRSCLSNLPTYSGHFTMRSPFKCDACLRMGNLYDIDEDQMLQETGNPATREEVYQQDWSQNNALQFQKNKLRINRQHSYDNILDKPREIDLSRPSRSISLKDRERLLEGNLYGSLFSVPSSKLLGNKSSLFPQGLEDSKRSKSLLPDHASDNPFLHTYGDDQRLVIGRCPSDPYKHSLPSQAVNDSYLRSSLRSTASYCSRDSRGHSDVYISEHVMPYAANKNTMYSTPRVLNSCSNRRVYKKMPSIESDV
Test [3] concerns the target GluN1 E621 Gly-substituted GluN1/2A (Rattus norvegicus, UniProt P35439+Q00959, E621G). The test is classed as cell-based. Particulars: 100 nM ArgTX-636, -60 mV. The gist of the method:
(§1)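 Rat GluN1-1a and GluN2A cDNAs carrying Gly substitutions made by site-directed mutagenesis and sequence-verified. Xenopus oocytes were each injected with cRNA (1 ng GluN1, 10 ng GluN2A). Two-electrode voltage clamp at -60 mV in buffer of 115 mM NaCl, 2 mM KCl, 5 mM HEPES and 1.8 mM BaCl2, pH 7.6. Percent block of agonist-evoked steady-state current by 100 nM test compound. Mean + SEM from 4–8 oocytes; ANOVA against WT.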

For test [4], the target named is GluN2A N614 Gly-substituted GluN1/2A (Rattus norvegicus, UniProt P35439+Q00959, N614G). The test is classed as cell-based. The settings on record: 100 nM ArgTX-636, -60 mV. The gist of the method:
as §1

Test [5] addresses GluN2A N615 Gly-substituted GluN1/2A (Rattus norvegicus, UniProt P35439+Q00959, N615G). The test is classed as cell-based. Particulars: 100 nM ArgTX-636, -60 mV. The gist of the method:
as §1

In test [6] the target is GluN2A S616 Gly-substituted GluN1/2A (Rattus norvegicus, UniProt P35439+Q00959, S616G). The test is classed as cell-based. Particulars: 100 nM ArgTX-636, -60 mV. The gist of the method:
as §1

Test [7] concerns the target GluN2A V617 Gly-substituted GluN1/2A (Rattus norvegicus, UniProt P35439+Q00959, V617G). The class given is cell-based. The settings on record: 100 nM ArgTX-636, -60 mV. The gist of the method: as §1
The test system of test [8] is GluN1/2A and GluN1/2B over GluN1/2C and GluN1/2D NMDAR subtypes. Particulars: ref [44]; [48]; cited from earlier work.
Where [9] appears, read: holding potential -80 mV, Glu 100 μM, Gly 50 μM, HEK293.

GluN1-N616G/2A, sequence (Q00959 23-1464, other chains not shown): as above
WT GluN1/2A, sequence (Q00959 23-1464, other chains not shown): as above

For the compound `[Mg+2]` [Mg^2+], the percent steady-state block on WT GluN1/2A (0.5 mM Mg^2+, WT) amounted to 88%; at GluN1-N616G/2A (0.5 mM Mg^2+, GluN1-N616G/2A), 28%; at GluN1-I619G/2A (0.5 mM Mg^2+, GluN1-I619G/2A), 53%.

Turning to `C[C@]12N[C@H](Cc3ccccc31)c1ccccc12` [MK-801, dizocilpine], the figures for the percent steady-state block (at WT GluN1/2A; on GluN1-N616G/2A; in test [1]) were 75%, “less than 40%” and “less than 40%”, respectively.

Consider `NC(=O)C[C@H](NC(=O)Cc1ccc(O)cc1O)C(=O)NCCCCCNCCCNCCCNC(=O)[C@@H](N)CCCN=C(N)N` [ArgTX-636, argiotoxin-636], for which the “decrease in dissociation rate over -60 to -100 mV” value in [2] (500 nM ArgTX-636, -60 to -100 mV range) is on record as “less than 2 fold”. In test [2] (500 nM ArgTX-636, membrane potential below -60 mV), the “increase in rate of onset of block per 20-mV negative depolarization” value was “approximately 5 fold”. For the same compound, the “steady-state block of the current” value in [2] (500 nM ArgTX-636 for 6 s, 100 μM Glu, -80 mV) turned out to be 96 ± 1%. For the same compound, the “fold higher association rate constant compared to memantine” value in test [2] (ArgTX-636 Kon vs literature memantine Kon) was “approximately 10 fold”. Besides, the “association rate constant (Kon) with the open channel” value in [2] (setting [9]) is reported as 4.4 ± 0.3 × 10^6 M^-1 s^-1. The “dissociation rate constant (Koff) with the open channel” value in test [2] (setting [9]) was 0.36 ± 0.09 s⁻¹. In test [2] (recovery after wash in absence of agonist, 500 nM ArgTX-636, -80 mV), the “mechanism of block (trapping)” value is on record as “trapping blocker”. In addition, the percent steady-state block at GluN1-N616G/2A (100 nM ArgTX-636, -60 mV, GluN1 N616G) is reported as 78%; in [1] (100 nM ArgTX-636, -60 mV, GluN1 S617G), “less than 15%”; at GluN1-I619G/2A (100 nM ArgTX-636, -60 mV, GluN1 I619G) it was “less than 15%”; in test [3] it was “less than 15%”; in test [4], around 100%; in test [5], around 100%. The percent steady-state block in test [6] and in [7] was around 100% throughout. Further, the “selectivity for GluN1/2A and GluN1/2B over GluN1/2C and GluN1/2D” value in test [8] is “more than 20 fold”.
